The target of test [1] is Nitric oxide synthase, inducible (Homo sapiens, UniProt P35228). In words: Inhibition of human inducible NOS activity. Summed up:
(§1)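 Human NOS isoform activity read out as conversion of [³H]L-arginine to [³H]L-citrulline. Percent inhibition was measured at 8–12 inhibitor concentrations to derive IC₅₀.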

Test [2] addresses T1, Nitric oxide synthase 3 (Homo sapiens, UniProt P29474).
T1 sequence (P29474 whole entry): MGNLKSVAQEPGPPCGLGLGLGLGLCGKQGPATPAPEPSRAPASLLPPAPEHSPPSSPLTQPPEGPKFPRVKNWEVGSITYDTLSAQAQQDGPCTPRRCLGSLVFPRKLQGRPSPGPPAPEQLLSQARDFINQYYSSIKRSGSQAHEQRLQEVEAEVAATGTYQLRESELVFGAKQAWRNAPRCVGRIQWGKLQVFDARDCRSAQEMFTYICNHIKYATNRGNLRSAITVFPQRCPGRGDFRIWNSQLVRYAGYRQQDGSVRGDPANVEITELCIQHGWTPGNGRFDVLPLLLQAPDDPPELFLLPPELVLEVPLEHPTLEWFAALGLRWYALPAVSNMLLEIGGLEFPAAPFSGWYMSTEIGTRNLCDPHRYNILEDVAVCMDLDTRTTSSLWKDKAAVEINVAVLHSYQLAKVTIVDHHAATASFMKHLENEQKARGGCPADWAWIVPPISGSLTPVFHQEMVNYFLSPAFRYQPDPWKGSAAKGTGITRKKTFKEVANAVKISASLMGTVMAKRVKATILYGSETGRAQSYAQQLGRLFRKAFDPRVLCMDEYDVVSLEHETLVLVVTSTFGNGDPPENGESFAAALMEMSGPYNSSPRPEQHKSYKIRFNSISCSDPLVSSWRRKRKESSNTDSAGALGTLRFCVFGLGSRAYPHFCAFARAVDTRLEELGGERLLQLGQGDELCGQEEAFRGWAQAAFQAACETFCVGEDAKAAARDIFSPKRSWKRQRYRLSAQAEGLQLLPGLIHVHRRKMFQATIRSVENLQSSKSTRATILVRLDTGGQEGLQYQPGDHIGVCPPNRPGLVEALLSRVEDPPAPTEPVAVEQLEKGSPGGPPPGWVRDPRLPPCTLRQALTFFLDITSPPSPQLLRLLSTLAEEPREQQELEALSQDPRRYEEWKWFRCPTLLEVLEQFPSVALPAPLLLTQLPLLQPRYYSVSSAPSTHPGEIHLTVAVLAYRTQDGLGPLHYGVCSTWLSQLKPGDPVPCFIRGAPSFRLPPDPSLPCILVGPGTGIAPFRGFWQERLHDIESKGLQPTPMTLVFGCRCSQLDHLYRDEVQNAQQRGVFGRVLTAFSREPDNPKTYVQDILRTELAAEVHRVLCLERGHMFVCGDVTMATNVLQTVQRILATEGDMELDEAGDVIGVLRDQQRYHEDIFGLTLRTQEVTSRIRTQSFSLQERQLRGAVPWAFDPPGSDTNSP
Briefly: Inhibition of human endothelial NOS activity. Summed up:
as §1

In test [3] the target is Nitric oxide synthase 1 (Homo sapiens, UniProt P29475). In words: Inhibition of human neuronal NOS activity.
For a further test, the species on record is Homo sapiens. In words: Selectivity for human nNOS over human eNOS. Summed up: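 Ratio of human eNOS IC₅₀ to human nNOS IC₅₀. Each IC₅₀ comes from radiolabelled arginine-to-citrulline conversion, with percent inhibition at 8–12 concentrations.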
Test [4] has as its target T2, Nitric oxide synthase 3 (Rattus norvegicus, UniProt Q62600).
T2 sequence (Q62600 whole entry): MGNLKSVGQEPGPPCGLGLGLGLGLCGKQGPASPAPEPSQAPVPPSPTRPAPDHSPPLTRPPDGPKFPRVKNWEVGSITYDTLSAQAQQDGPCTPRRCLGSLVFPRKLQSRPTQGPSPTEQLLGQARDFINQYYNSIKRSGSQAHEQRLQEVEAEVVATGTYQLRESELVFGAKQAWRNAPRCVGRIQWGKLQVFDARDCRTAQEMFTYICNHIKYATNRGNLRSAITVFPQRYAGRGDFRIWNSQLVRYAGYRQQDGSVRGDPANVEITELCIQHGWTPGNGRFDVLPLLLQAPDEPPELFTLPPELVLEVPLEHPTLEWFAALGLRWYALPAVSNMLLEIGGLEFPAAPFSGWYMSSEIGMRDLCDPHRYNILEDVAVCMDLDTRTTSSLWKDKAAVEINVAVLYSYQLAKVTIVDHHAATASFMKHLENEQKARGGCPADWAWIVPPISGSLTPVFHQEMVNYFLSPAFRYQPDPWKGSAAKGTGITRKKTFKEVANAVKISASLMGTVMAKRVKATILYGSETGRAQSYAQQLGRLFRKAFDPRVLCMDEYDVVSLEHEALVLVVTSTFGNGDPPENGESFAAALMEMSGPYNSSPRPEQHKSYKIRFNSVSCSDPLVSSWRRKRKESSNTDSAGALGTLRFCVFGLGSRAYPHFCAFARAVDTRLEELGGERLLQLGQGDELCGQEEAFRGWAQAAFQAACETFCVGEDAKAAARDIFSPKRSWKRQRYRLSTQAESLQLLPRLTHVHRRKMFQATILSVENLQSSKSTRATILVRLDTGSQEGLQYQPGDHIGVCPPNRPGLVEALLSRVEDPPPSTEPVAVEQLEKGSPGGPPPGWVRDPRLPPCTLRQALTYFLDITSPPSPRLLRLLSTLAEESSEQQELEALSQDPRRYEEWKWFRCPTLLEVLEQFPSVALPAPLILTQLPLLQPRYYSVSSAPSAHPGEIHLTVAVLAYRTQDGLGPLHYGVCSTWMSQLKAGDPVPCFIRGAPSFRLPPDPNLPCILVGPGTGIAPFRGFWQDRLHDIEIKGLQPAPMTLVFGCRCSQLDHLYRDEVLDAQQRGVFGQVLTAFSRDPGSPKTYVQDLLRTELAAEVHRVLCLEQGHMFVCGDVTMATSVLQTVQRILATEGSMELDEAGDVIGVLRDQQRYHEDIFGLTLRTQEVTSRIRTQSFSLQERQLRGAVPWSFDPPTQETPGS
In words: Inhibition of rat endothelial NOS activity. A digest of the protocol:
(§2)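 Rat NOS isoform activity read out as conversion of radiolabelled L-arginine to L-citrulline. Percent inhibition was measured in duplicate at 8–12 concentrations to give IC₅₀.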

Test [5] concerns the target Nitric oxide synthase 1 (Rattus norvegicus, UniProt P29476). In words: Inhibition of rat neuronal NOS activity.
Test [6] addresses Nitric oxide synthase, inducible (Rattus norvegicus, UniProt Q06518). In words: Inhibition of rat inducible NOS activity. Summed up: as §2

Some results are limits rather than exact numbers.

Chain of Nitric oxide synthase, inducible (Rattus norvegicus, UniProt Q06518) (Q06518 whole entry): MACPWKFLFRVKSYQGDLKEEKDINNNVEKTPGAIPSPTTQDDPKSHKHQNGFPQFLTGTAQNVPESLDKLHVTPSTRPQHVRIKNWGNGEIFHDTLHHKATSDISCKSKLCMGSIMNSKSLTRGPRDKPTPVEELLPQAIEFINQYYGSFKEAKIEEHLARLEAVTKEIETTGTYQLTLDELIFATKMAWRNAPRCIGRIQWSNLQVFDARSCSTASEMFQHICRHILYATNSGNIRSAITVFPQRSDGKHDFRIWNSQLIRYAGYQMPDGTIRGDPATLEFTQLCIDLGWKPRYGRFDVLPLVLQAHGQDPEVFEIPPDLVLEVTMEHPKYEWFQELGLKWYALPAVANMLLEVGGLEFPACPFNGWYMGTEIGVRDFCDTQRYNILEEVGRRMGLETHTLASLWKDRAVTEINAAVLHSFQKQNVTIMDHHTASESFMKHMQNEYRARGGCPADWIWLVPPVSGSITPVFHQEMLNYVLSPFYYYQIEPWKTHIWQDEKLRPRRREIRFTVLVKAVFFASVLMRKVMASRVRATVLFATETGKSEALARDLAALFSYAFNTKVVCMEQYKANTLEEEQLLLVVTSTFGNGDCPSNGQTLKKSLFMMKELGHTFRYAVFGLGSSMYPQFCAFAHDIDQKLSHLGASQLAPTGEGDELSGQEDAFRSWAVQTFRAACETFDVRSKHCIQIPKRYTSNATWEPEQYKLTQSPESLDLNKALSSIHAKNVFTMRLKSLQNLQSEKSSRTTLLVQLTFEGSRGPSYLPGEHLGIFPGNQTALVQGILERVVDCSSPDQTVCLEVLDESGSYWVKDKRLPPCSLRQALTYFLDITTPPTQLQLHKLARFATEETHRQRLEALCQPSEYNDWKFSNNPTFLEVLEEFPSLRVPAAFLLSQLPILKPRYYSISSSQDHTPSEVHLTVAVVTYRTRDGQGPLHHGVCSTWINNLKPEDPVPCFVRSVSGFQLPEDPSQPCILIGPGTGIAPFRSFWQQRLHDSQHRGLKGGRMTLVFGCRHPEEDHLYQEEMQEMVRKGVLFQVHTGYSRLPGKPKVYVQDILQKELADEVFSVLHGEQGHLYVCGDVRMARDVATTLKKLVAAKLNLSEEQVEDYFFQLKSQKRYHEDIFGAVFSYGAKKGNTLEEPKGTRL
Chain of Nitric oxide synthase, inducible (Homo sapiens, UniProt P35228) (P35228 whole entry, canonical isoform): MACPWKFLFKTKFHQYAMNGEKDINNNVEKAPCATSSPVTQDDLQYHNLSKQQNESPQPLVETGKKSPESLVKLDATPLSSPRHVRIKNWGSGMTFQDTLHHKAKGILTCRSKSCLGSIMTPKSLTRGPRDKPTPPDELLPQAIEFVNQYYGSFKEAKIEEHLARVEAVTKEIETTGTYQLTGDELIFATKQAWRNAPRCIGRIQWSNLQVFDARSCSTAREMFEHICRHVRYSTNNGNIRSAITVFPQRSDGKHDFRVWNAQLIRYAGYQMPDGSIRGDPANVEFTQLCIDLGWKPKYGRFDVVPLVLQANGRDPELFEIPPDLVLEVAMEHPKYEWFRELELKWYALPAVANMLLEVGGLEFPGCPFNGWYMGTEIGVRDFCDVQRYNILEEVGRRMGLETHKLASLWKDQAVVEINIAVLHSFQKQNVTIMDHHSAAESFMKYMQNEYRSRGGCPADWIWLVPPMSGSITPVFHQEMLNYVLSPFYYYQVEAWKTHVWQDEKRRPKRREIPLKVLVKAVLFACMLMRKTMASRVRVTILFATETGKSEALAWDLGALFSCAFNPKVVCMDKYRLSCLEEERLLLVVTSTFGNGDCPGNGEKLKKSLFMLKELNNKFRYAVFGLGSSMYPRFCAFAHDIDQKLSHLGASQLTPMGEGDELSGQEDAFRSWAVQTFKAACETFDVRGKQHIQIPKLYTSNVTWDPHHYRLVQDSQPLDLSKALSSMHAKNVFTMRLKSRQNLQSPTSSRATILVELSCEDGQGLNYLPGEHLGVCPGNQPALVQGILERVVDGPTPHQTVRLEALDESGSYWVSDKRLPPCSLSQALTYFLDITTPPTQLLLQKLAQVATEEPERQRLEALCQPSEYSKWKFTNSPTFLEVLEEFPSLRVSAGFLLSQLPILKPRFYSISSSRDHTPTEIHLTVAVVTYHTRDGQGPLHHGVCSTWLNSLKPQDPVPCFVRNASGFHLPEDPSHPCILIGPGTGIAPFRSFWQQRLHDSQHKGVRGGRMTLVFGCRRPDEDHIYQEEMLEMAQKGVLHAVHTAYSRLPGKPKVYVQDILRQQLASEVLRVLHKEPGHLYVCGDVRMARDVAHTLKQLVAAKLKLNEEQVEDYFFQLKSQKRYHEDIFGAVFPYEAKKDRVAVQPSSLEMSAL
Chain of Nitric oxide synthase 1 (Rattus norvegicus, UniProt P29476) (P29476 whole entry): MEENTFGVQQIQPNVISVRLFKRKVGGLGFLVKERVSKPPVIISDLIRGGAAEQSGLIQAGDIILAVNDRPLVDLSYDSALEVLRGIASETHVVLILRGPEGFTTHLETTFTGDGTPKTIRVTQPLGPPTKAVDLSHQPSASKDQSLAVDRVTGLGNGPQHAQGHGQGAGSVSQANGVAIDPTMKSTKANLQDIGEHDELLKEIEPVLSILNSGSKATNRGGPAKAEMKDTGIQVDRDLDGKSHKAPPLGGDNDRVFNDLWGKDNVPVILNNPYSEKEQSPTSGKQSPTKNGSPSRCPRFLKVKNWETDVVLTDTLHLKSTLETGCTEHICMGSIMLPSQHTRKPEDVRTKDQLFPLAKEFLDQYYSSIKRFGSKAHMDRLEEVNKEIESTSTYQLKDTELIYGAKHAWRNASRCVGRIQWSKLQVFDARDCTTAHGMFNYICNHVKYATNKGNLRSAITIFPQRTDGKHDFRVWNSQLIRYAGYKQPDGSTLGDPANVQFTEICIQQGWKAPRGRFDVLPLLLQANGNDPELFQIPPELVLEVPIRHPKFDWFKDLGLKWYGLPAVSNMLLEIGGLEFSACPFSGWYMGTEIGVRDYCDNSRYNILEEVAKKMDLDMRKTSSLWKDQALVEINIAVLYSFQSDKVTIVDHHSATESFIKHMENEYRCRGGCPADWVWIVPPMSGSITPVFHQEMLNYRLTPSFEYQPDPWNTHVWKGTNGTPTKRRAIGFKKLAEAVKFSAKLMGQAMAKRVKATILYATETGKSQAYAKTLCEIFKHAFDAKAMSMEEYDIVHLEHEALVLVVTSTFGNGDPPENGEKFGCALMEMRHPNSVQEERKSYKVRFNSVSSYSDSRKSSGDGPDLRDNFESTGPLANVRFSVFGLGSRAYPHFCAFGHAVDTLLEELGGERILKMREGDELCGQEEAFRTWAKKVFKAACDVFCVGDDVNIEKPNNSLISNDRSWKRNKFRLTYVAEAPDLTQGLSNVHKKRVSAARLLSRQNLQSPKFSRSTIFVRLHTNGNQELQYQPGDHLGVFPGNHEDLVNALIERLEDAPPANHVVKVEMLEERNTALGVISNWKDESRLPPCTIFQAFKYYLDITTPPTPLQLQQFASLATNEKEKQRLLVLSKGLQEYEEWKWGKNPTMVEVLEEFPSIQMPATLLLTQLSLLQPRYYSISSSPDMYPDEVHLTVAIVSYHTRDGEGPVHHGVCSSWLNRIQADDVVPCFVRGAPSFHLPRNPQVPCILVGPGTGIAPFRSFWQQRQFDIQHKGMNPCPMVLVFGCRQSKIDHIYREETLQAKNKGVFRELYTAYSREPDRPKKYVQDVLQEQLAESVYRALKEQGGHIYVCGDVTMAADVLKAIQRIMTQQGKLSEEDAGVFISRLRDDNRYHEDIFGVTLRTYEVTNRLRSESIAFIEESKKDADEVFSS

For orientation: IC50 means the concentration needed to halve the response being measured. For the compound `N=C(Nc1ccc2sc(N)nc2c1)c1cccs1`, the IC50 in test [1] was found to be 79 µM; against Nitric oxide synthase 3 [2], 2.3 µM; on Nitric oxide synthase 1 [3], 200 nM. The Ratio IC50 in the test filed under Homo sapiens was found to be 13.

As for `CCSC(=N)Nc1ccc2nc(N)sc2c1`, the IC50 in test [1] is 46 µM; against Nitric oxide synthase 3 [2], 9.2 µM; against Nitric oxide synthase 1 [3] it was 1400 nM. Further, in the test filed under Homo sapiens, the Ratio IC50 came out at 7.

For the compound `N=C(Nc1ccc2nc(NCCc3ccc(Br)cc3)sc2c1)c1cccs1`, the IC50 in test [1] is 75 µM; on Nitric oxide synthase 3 [4], 5.2 µM; against Nitric oxide synthase 3 [2], 2.1 µM; against Nitric oxide synthase 1 [3], 4400 nM; against Nitric oxide synthase 1 [5] it was 4.7 µM. For the same compound, the Ratio IC50 in the test listed under Homo sapiens was found to be 0.5.

Turning to `N=C(Nc1ccc2nc(NC3CCN(Cc4ccc(F)cc4)CC3)sc2c1)c1cccs1`, the results for the IC50 (in test [1]; on Nitric oxide synthase 3 [2]; on Nitric oxide synthase 1 [3]) were 14 µM, 8 µM and 200 nM, respectively. In addition, the Ratio IC50 in the test listed under Homo sapiens was 40.

As for `N=C(Nc1ccc2sc(NC3CCN(Cc4ccccc4)CC3)nc2c1)c1cccs1`, the Ratio IC50 in the test filed under Homo sapiens is 40.

Take `CN1CCCC1CCNc1nc2cc(NC(=N)c3cccs3)ccc2s1` (racemic): the IC50 in test [1] was determined as 15 µM; at Nitric oxide synthase 3 [2], 1.6 µM; at Nitric oxide synthase 1 [3] it was 30 nM. For the same compound, in the test filed under Homo sapiens, the Ratio IC50 was determined as 53.

As to `N=C(Nc1ccc2sc(NCCc3ccccn3)nc2c1)c1cccs1`, the IC50 in test [1] amounted to 139 µM; against Nitric oxide synthase 3 [2], 6 µM; on Nitric oxide synthase 1 [3], 1100 nM. In addition, the Ratio IC50 in the test listed under Homo sapiens amounted to 5.

As for `COc1ccc(CN2CCC(Nc3nc4ccc(NC(=N)c5cccs5)cc4s3)CC2)cc1`, in the test listed under Homo sapiens, the Ratio IC50 worked out at 28.

For `COC(=O)c1ccc(CN2CCC(Nc3nc4ccc(NC(=N)c5cccs5)cc4s3)CC2)cc1`, the Ratio IC50 in the test listed under Homo sapiens was found to be 18.

As to `N=C(Nc1ccc2nc(NCCN3CCOCC3)sc2c1)c1cccs1`, the IC50 in test [6] turned out to be 44 µM; in test [1], 37 µM; at Nitric oxide synthase 3 [4], 9.1 µM; against Nitric oxide synthase 3 [2] it was 1.5 µM; against Nitric oxide synthase 1 [3], 200 nM.

For the compound `COc1ccc(CN2CCC(Nc3nc4ccc(N=C(N)c5cccs5)cc4s3)CC2)cc1`, the IC50 was 9 µM in test [1], 5.7 µM at Nitric oxide synthase 3 [2] and 200 nM at Nitric oxide synthase 1 [3].

Regarding `N=C(Nc1ccc2nc(NC3CCN(Cc4ccc(C(=O)O)cc4)CC3)sc2c1)c1cccs1`, the IC50 is more than 100 µM in test [1], 59 µM on Nitric oxide synthase 3 [2] and 5100 nM at Nitric oxide synthase 1 [3]. For the same compound, the Ratio IC50 in the test filed under Homo sapiens stood at 12.

For `N=C(Nc1ccc2sc(NCCN3CCOCC3)nc2c1)c1cccs1`, the IC50 in test [1] is 141 µM; at Nitric oxide synthase 3 [2], 12 µM; at Nitric oxide synthase 1 [3] it was 1300 nM. Besides, in the test listed under Homo sapiens, the Ratio IC50 is 9.

Take `N=C(Nc1ccc2nc(NC3CCN(CCc4cnc[nH]4)CC3)sc2c1)c1cccs1`: the Ratio IC50 in the test filed under Homo sapiens came out at 2.

`COc1cccc(CN2CCC(Nc3nc4ccc(NC(=N)c5cccs5)cc4s3)CC2)c1`: in the test filed under Homo sapiens, the Ratio IC50 is 27.

As for `N=C(Nc1ccc2nc(N)sc2c1)c1cccs1`, the values for the IC50 (in test [1]; against Nitric oxide synthase 3 [2]; at Nitric oxide synthase 1 [3]) were 25 µM, 2.9 µM and 200 nM, respectively. The Ratio IC50 in the test listed under Homo sapiens is 18.

In the case of `COc1cccc(CN2CCC(Nc3nc4ccc(N=C(N)c5cccs5)cc4s3)CC2)c1`, the 50% inhibitory concentration (IC50) is 19 µM in test [6]; more than 100 µM in test [1]; 1.3 µM on Nitric oxide synthase 3 [4]; 3.8 µM on Nitric oxide synthase 3 [2]; 100 nM at Nitric oxide synthase 1 [3]; 6.7 µM on Nitric oxide synthase 1 [5].

As for `CCSC(=N)Nc1ccc2sc(N)nc2c1`, in the test filed under Homo sapiens, the Ratio IC50 was 3.

Take `NC(=Nc1ccc2sc(NC3CCN(Cc4ccccc4)CC3)nc2c1)c1cccs1`: the figures for the half-inhibitory concentration (IC50) (in test [1]; against Nitric oxide synthase 3 [2]; on Nitric oxide synthase 1 [3]) were 48 µM, 16 µM and 400 nM, respectively.

Turning to `CCSC(N)=Nc1ccc2sc(N)nc2c1`, the IC50 in test [1] was found to be 97 µM; at Nitric oxide synthase 3 [2], 12 µM; against Nitric oxide synthase 1 [3] it was 4600 nM.

On to `NC(=Nc1ccc2nc(NC3CCN(CCc4cnc[nH]4)CC3)sc2c1)c1cccs1`, for which the IC50 in test [6] worked out at 26 µM; in test [1], 6 µM; against Nitric oxide synthase 3 [4] it was 4.6 µM; against Nitric oxide synthase 3 [2], 0.7 µM; against Nitric oxide synthase 1 [3] it was 300 nM; at Nitric oxide synthase 1 [5], 4.8 µM.

For `N=C(Nc1ccc2sc(NC3CCN(Cc4ccc(F)cc4)CC3)nc2c1)c1cccs1`, the values for the IC50 (in test [1]; against Nitric oxide synthase 3 [2]; against Nitric oxide synthase 1 [3]) were 91 µM, 13 µM and 800 nM, respectively. For the same compound, in the test filed under Homo sapiens, the Ratio IC50 turned out to be 16.

As for `N=C(Nc1ccc2nc(NC3CCN(Cc4ccccc4)CC3)sc2c1)c1cccs1`, the IC50 in test [6] came out at 36 µM; in test [1] it was 14 µM; on Nitric oxide synthase 3 [4], 12.5 µM; on Nitric oxide synthase 3 [2], 6 µM; against Nitric oxide synthase 1 [3], 500 nM; at Nitric oxide synthase 1 [5], 0.09 µM. The Ratio IC50 in the test listed under Homo sapiens is 12.

In the case of `N=C(Nc1ccc2nc(NC3CCOCC3)sc2c1)c1cccs1`, the IC50 in test [1] was found to be 64 µM; against Nitric oxide synthase 3 [2], 16 µM; against Nitric oxide synthase 1 [3], 2000 nM. Also, the Ratio IC50 in the test filed under Homo sapiens is 8.

Regarding `N=C(Nc1ccc2nc(NCCc3ccccn3)sc2c1)c1cccs1`, the IC50 in test [6] was found to be 25 µM; in test [1], 13 µM; against Nitric oxide synthase 3 [4], 3.4 µM; at Nitric oxide synthase 3 [2] it was 0.9 µM; against Nitric oxide synthase 1 [3], 1300 nM; at Nitric oxide synthase 1 [5] it was 0.05 µM. Besides, the Ratio IC50 in the test listed under Homo sapiens came out at 1.

In the case of `COC(=O)c1ccc(CN2CCC(Nc3nc4ccc(N=C(N)c5cccs5)cc4s3)CC2)cc1`, the IC50 in test [1] was more than 100 µM; at Nitric oxide synthase 3 [2], 5.2 µM; at Nitric oxide synthase 1 [3] it was 300 nM.

The values above are taken from ChEMBL document CHEMBL1147215, “Novel 2-aminobenzothiazoles as selective neuronal nitric oxide synthase inhibitors” (Bioorg Med Chem Lett, 2007).
